Results from different studies.
Lines come from different studies, so protocols differ.
Target: Myosin light chain kinase (MYLK3, Homo sapiens, UniProt Q32MK0)
Residues used in one study (Q32MK0 1-819): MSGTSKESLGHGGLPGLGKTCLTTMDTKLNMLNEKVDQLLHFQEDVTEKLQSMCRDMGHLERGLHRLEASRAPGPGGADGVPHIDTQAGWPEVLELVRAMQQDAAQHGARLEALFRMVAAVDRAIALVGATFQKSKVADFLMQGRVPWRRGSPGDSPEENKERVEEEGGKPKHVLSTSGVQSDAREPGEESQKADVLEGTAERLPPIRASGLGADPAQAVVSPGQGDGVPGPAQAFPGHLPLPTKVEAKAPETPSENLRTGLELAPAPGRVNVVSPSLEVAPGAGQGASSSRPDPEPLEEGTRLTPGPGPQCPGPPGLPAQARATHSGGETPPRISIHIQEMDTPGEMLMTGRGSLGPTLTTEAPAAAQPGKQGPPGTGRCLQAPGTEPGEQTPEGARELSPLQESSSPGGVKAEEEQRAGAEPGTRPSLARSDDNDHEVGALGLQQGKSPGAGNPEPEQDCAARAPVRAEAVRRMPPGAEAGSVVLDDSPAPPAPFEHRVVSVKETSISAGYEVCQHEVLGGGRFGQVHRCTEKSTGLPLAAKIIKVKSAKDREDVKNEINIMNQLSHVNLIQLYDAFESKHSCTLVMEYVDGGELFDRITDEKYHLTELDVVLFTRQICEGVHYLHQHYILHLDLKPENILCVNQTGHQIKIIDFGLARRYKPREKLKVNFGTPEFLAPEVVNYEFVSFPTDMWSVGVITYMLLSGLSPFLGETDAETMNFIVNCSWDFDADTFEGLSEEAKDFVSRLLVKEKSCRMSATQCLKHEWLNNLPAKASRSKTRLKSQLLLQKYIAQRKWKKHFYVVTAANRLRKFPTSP

CC(C)(C)c1nc(-c2cccc(NS(=O)(=O)c3c(F)cccc3F)c2F)c(-c2ccnc(N)n2)s1
remaining activity (enzyme activity, inhibitor, radiometric; 1 µM): 100%

CO[C@@H](C)c1c(Nc2ccc([C@@H](N(C)C(=O)C3CCS(=O)(=O)CC3)C(F)(F)F)cc2)cnc2cc(Cl)nn12
remaining binding (cell-free assay, competition with immobilised ligand; 1 µM): 87%

CC(C)(C)c1nc2c(s1)c1nc(N)ncc1c1ccc(NS(=O)(=O)c3c(F)cccc3F)c(F)c12
remaining activity (enzyme activity, inhibitor, radiometric; 1 µM): 93%

F[C@@H]1CCN(c2nccc(-c3cnn4ncccc34)n2)C1
remaining binding (binding; 1 µM): 100%

O=C1CCc2cc(Nc3cc(OC4CCOCC4)c([N+](=O)[O-])cc3Cl)ccc2N1
remaining binding (cell-free assay, competition with immobilised ligand; 1 µM): 100%

O=C(Nc1cnn(-c2csc(C(=O)NC3COC3)c2)c1)Nc1ccccc1Cl
remaining activity (enzyme activity, inhibitor; 5 µM): 95.1%

Cc1cnn2ncc(-c3ccnc(N(C)C)n3)c2c1
remaining binding (binding; 1 µM): 96%

Cc1ccc(C(=O)Nc2ccc(CN3CCN(C)CC3)c(C(F)(F)F)c2)cc1C#Cc1cnc2cccnn12
remaining activity (enzyme activity, inhibitor; 23.5 nM): 99%

CC(C)(O)[C@H]1CC[C@H](Nc2ccc3ncc(-c4cccc(C(F)(F)F)c4)n3n2)CC1
remaining activity (enzyme activity, inhibitor; 1 µM): 100%

Nc1ncnc2occ(-c3ccc(NC(=O)Nc4cc(C(F)(F)F)ccc4F)cc3)c12
remaining signal (cell-free assay, inhibitor; 20 µM): 0.15%
